Results: ChEMBL document CHEMBL3351648, “Synthesis and pharmacological evaluation of 6-aminonicotinic acid analogues as novel GABA(A) receptor agonists” (Eur J Med Chem, 2014)
One block for each molecule: values may come before it.

How the values were obtained:
[1] = molecular target: GABA-A receptor; anion channel; assay: Displacement of [3H]muscimol from GABAA receptor in SPRD rat brain synaptic membranes by scintillation counting method; type: cell membranes
Summary of the method: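 Rat synaptic membranes were thawed, homogenized in ice-cold 50 mM Tris-HCl pH 7.4, and spun at 48,000g for 10 min at 4 °C, with the wash repeated four times. Incubation was with 5 nM [3H]muscimol (final) and varying test concentrations for 60 min at 0 °C, then GF/C filtration and scintillation counting.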

[2] = molecular target: T1, GABA-A receptor; alpha-1/beta-2/gamma-2 (Homo sapiens, UniProt P14867+P18507+P47870); assay: (§1) Agonist activity at human GABAAalpha1beta2gamma2S receptor expressed in tsA-201cells by FLIPR membrane potential blue assay; conditions: read-out: EC50
T1 sequence (P14867 whole entry): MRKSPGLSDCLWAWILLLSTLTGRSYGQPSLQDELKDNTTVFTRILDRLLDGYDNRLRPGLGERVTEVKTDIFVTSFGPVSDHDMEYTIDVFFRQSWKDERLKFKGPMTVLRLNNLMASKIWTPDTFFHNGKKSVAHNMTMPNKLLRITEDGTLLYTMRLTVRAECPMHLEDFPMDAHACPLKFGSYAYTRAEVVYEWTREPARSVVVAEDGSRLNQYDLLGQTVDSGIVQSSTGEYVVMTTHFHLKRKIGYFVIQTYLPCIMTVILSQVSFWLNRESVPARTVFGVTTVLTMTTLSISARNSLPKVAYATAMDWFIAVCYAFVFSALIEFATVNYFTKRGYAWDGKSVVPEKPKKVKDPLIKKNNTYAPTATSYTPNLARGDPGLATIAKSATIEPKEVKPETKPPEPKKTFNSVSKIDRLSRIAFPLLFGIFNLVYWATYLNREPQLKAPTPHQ
T1 sequence (P47870 whole entry): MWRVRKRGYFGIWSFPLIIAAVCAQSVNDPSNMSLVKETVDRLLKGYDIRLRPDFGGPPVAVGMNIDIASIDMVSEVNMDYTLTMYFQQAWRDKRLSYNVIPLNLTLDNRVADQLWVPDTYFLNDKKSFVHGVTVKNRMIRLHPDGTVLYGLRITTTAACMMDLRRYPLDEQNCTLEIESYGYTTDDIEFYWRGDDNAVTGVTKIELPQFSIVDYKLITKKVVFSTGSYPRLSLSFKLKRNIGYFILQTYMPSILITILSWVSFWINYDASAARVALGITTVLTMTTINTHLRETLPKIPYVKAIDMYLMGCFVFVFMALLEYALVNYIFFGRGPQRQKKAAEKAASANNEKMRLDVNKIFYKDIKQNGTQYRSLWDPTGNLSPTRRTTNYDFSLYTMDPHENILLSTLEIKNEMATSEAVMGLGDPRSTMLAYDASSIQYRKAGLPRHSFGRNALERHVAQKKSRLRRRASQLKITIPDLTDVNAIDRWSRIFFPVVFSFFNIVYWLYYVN
T1 sequence (P18507 whole entry): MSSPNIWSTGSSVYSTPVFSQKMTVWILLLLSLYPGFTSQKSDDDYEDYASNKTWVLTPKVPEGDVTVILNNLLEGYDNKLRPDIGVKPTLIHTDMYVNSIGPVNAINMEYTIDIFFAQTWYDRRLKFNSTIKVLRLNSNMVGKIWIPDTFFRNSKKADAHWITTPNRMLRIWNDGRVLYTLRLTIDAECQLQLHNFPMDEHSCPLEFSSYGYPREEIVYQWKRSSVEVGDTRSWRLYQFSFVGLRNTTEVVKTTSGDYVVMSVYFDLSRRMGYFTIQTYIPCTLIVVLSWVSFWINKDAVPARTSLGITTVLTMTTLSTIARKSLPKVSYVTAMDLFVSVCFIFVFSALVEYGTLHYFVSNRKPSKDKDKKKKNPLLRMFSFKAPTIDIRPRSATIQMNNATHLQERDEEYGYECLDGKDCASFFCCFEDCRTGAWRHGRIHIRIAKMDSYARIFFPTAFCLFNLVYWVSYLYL
Summary of the method: (§2)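 tsA201 cells (8×10^5 per 6 cm dish) were transfected with α1, α2, α3 or α5 plus β2 and γ2S cDNAs (1:1:3), or with ρ1 alone. Next day cells were replated into poly-D-lysine 96-well plates. After 16–24 h they were washed with Krebs buffer pH 7.4, given membrane-potential dye, held 30 min at 37 °C, and read at 560 nm emission. Concentration-response curves used ΔFU before versus after agonist; duplicates were run ≥3 times.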

[3] = molecular target: T2, GABA-A receptor; alpha-1/beta-2/gamma-2 (Homo sapiens, UniProt P14867+P47870+P18507); assay: as §1; conditions: tsa-201; summary of the method: as §2
T2 sequence (P14867 whole entry): T1 sequence (P14867 whole entry)
T2 sequence (P47870 whole entry): T1 sequence (P47870 whole entry)
T2 sequence (P18507 whole entry): T1 sequence (P18507 whole entry)

[4] = molecular target: T3, Gamma-aminobutyric acid receptor subunit rho-1 (Homo sapiens, UniProt P24046); assay: Agonist activity at human GABAA rho1 expressed in tsA-201cells by FLIPR membrane potential blue assay; summary of the method: as §2
T3 sequence (P24046 whole entry): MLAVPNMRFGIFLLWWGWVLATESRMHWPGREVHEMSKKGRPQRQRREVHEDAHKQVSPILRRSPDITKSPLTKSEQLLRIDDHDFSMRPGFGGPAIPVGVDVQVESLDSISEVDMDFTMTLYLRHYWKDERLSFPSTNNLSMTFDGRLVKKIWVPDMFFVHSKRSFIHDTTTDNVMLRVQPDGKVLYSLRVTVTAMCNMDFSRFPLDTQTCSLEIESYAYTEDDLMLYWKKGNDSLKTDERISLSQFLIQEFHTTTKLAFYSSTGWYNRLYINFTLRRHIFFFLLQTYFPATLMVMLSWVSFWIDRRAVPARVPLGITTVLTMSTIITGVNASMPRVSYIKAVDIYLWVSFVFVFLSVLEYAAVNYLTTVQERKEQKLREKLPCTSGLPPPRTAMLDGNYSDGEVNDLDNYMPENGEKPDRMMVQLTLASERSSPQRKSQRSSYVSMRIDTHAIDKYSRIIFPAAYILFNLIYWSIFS

[5] = molecular target: T4, GABA A receptor alpha-2/beta-2/gamma-2 (Homo sapiens, UniProt P18507+P47869+P47870); assay: Agonist activity at human GABAAalpha2beta2gamma2S receptor expressed in tsA-201cells by FLIPR membrane potential blue assay; summary of the method: as §2
T4 sequence (P47870 whole entry): T1 sequence (P47870 whole entry)
T4 sequence (P18507 whole entry): T1 sequence (P18507 whole entry)
T4 sequence (P47869 whole entry): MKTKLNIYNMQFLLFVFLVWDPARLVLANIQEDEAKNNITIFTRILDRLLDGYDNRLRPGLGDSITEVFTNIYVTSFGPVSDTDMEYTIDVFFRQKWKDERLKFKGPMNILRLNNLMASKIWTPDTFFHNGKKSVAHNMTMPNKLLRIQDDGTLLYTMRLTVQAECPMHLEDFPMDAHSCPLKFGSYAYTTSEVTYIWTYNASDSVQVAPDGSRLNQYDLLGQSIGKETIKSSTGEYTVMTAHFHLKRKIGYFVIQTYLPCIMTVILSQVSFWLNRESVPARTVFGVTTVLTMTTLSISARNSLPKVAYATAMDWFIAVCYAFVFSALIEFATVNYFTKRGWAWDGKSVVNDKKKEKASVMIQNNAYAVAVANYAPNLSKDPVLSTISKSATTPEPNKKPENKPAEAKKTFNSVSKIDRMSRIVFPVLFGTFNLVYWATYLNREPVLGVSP

[6] = molecular target: GABA A receptor alpha-2/beta-2/gamma-2 (Homo sapiens) (UniProt P47870+P18507+P47869); assay: Agonist activity at human GABAAalpha2beta2gamma2S receptor expressed in tsA-201cells by FLIPR membrane potential blue assay relative to GABA
[7] = molecular target: T5, GABA A receptor alpha-3/beta-2/gamma-2 (Homo sapiens, UniProt P18507+P34903+P47870); assay: Agonist activity at human GABAAalpha3beta2gamma2S receptor expressed in tsA-201cells by FLIPR membrane potential blue assay; summary of the method: as §2
T5 sequence (P47870 whole entry): T1 sequence (P47870 whole entry)
T5 sequence (P18507 whole entry): T1 sequence (P18507 whole entry)
T5 sequence (P34903 whole entry): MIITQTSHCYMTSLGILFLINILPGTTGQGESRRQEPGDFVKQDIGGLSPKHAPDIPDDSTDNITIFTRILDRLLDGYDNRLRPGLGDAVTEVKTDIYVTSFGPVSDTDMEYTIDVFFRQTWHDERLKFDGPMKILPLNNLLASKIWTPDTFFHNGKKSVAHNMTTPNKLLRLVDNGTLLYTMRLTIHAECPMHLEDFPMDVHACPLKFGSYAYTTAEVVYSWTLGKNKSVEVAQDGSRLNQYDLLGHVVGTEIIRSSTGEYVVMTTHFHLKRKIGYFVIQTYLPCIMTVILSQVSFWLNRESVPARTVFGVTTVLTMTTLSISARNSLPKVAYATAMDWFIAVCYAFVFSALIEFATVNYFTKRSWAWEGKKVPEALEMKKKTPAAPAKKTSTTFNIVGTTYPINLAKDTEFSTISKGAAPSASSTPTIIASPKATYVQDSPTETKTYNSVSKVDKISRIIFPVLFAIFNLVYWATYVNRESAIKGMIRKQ

[8] = molecular target: GABA A receptor alpha-3/beta-2/gamma-2 (Homo sapiens) (UniProt P47870+P18507+P34903); assay: Agonist activity at human GABAAalpha3beta2gamma2S receptor expressed in tsA-201cells by FLIPR membrane potential blue assay relative to GABA
[9] = Agonist activity at human GABAAalpha5beta2gamma2S receptor expressed in tsA-201cells by FLIPR membrane potential blue assay; type: cell membranes
[10] = test system: tsA-201; assay: Agonist activity at human GABAAalpha5beta2gamma2S receptor expressed in tsA-201cells by FLIPR membrane potential blue assay relative to GABA
[11] = molecular target: T3, Gamma-aminobutyric acid receptor subunit rho-1; assay: Agonist activity at human GABAA rho1 expressed in tsA-201cells by FLIPR membrane potential blue assay relative to GABA
[12] = Dissociation constant, pKa of the compound by diode array detector method; type: physicochemical
Summary of the method: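 pKa was determined by titration in methanol cosolvent at 23–48%, with three titrations per compound. An in-line diode-array detector recorded UV-Vis spectra, and the titration was mapped against the spectra of the protonated and unprotonated species.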

- Ki [1]: 1.4 µM
- EC50 [3]: Active
- EC50 ([4]; tsa-201): Active
Structure (SMILES): Cc1nc(N)ccc1C(=O)O

- Ki [1]: > 100 µM
Structure (SMILES): Nc1ncccc1CC(=O)O

- Ki [1]: > 100 µM
Structure (SMILES): Nc1ccc(C(=O)O)c(Cl)n1

- Ki [1]: > 100 µM
Structure (SMILES): Nc1ncc(C(=O)O)cc1I

- Ki [1]: 73 µM
Structure (SMILES): Nc1cc(CC(=O)O)ccn1

- Ki [1]: > 100 µM
Structure (SMILES): Nc1ncccc1C(=O)O

- Ki [1]: > 100 µM
- pKa [12]: 1.4
Structure (SMILES): O=C(O)c1cncnc1

- Ki [1]: 19 µM
Structure (SMILES): Nc1cc(C(=O)O)ccn1

Continued, molecule first:

Structure (SMILES): CCCCc1nc(N)ccc1C(=O)O
- Ki [1]: 7.1 µM
- EC50 [2]: > 1000 µM
- pEC50 [3]: < 3
- EC50 ([4]; read-out: EC50): > 1000 µM
- pEC50 ([4]; tsa-201): < 3

Structure (SMILES): O=C(O)C1=CCNCC1 [ISOGUVACINE]
- Ki [1]: 0.055 µM
- EC50 [2]: 11 µM
- EC50 ([4]; read-out: EC50): 39 µM
- EC50 [5]: 4.5 µM
- Rmax [6]: 95%
- EC50 [7]: 5.6 µM
- Rmax [8]: 91%
- EC50 [9]: 0.78 µM
- pEC50 [9]: 6.1
- Rmax [10]: 101%
- Rmax [11]: 85%

Structure (SMILES): NC1=NCC(C(=O)O)CC1 (configuration not stated)
- Ki [1]: 0.044 µM
- EC50 [2]: 2.6 µM
- EC50 ([4]; read-out: EC50): 2.3 µM
- EC50 ([4]; read-out: pEC50 (converted)): 1.23 µM
- pKa [12]: 12.4
- EC50 [5]: 0.82 µM
- Rmax [6]: 101%
- EC50 [7]: 1.1 µM
- Rmax [8]: 93%
- EC50 [9]: 0.092 µM
- pEC50 [9]: 7.04
- Rmax [10]: 100%
- Rmax [11]: 64%

Structure (SMILES): NC1=NCC(C(=O)O)CN1 (configuration not stated)
- Ki [1]: 0.54 µM
- EC50 [2]: 14 µM
- EC50 ([4]; read-out: EC50): 8.1 µM
- EC50 ([4]; read-out: pEC50 (converted)): 1.58 µM
- pKa [12]: 12.7
- EC50 [5]: 9.4 µM
- Rmax [6]: 91%
- EC50 [7]: 19 µM
- Rmax [8]: 85%
- EC50 [9]: 2.1 µM
- pEC50 [9]: 5.68
- Rmax [10]: 113%
- Rmax [11]: 55%

Structure (SMILES): CCCCc1cc(N)ncc1C(=O)O
- Ki [1]: 24 µM
- EC50 [2]: > 1000 µM
- pEC50 [3]: < 3
- EC50 ([4]; read-out: EC50): > 1000 µM
- pEC50 ([4]; tsa-201): < 3

Structure (SMILES): CNC1=NCC(C(=O)O)CC1 (configuration not stated)
- Ki [1]: 49 µM
- pKi [1]: 4.32
- EC50 [2]: > 1000 µM
- pEC50 [3]: < 3

Structure (SMILES): CCc1cc(N)ncc1C(=O)O
- Ki [1]: 9.3 µM
- EC50 [2]: > 1000 µM
- pEC50 [3]: < 3
- EC50 ([4]; read-out: EC50): > 1000 µM
- pEC50 ([4]; tsa-201): < 3
